# The full list was thinned out, with hits kept by preference.
# CHOP inh: inhibitors of CHOP promoter induction, primary screen, cell-based, unfolded protein response, luciferase reporter | CHO-K1 CHOP-promoter luciferase, tunicamycin-induced, 15-18 h | inhibition, % at 10 µM | actives 3.8% (n = 220,000) | AID 2732, 2010;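 active means compounds that reduced the stress-induced luciferase reporter signal by more than about 70% of percent inhibition, limit read from the data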
# NOD2-RIPK2 inh: NOD2-RIPK2 binding disruptors in cells, primary screen, fluorescence, CHO cells, BLA complementation; CCF4 ratio; actives 0.38% (n = 360,000); AID 624267, 2012; inhibition, % at 4.98 µM; Receptor-interacting serine/threonine-protein kinase 2 (Homo sapiens), O43353; in the data active means inhibition above about 21%
# TLR9-MyD88 inh: inhibitors of TLR9-MyD88 association in cells, primary screen, cell-based, CHO, BLA complementation, fluorescence; inhibition, % at 4.98 µM; CCF4 FRET ratio; actives 0.21% (n = 340,000); Toll-like receptor 9 (Homo sapiens) + Myeloid differentiation primary response protein …;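 active means inhibition above the mean over all tested compounds plus 3 SD, cut at about 21% in these data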
# TLR4-MyD88 BLA: inhibitors of TLR4-MyD88 association in cells, primary screen, cell-based, HeLa CL3-4, BLA complementation, FRET ratio. HeLa CL3-4 TLR4/MyD88 BLA complementation. inhibition, % at 8.4 µM. actives 0.18% (n = 200,000); in the data active means inhibition above about 25%
# UPR CHOP act: activators of apoptotic CHOP UPR arm, primary screen, cell-based, CHO-CHOP luciferase reporter, luminescence, uHTS; actives 0.34% (n = 330,000); UPR activation; percent of tunicamycin response over DMSO baseline; AID 449763, 2010; activation, % at 10 µM;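 active means at 10 µM dose, activation of 40% or more, normalized to positive control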
#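 System: CHO-CHOP luciferase reporter cell line; amount: 500 cells/well; buffer or medium: F12 medium containing 10% fetal bovine serum; incubation: 6 h compound exposure at 37 °C after overnight seeding; measured by: luciferase luminescence after 10 min with Steady-Glo reagent; evaluation: % reporter activation, DMSO baseline versus tunicamycin full activation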
# UPR XBP1 act: activators of adaptive XBP1 UPR arm, primary screen, cell-based, CHO-XBP1 luciferase reporter, luminescence, uHTS; activation, % at 20 µM; AID 463104, 2010; IRE1-XBP1 UPR activation; percent of tunicamycin response, DMSO as zero; actives 0.33% (n = 330,000);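 active means versus positive control, 20 µM dose yields 30% or more activation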
#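 incubation = overnight seeding at 37 °C, 6 h compound treatment at 37 °C | assay system = CHO-XBP1 cells stably carrying IRE1-XBP1-driven luciferase reporter | input = 1000 cells per well | detection = luciferase luminescence | dosing = single point, 20 µM final compound, 1% DMSO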
# Hits are given with their value; n = inactive; x = no result given.
SMILES,CHOP inh,NOD2-RIPK2 inh,TLR9-MyD88 inh,TLR4-MyD88 BLA,UPR CHOP act,UPR XBP1 act
CCCCn1c(N)c(C(=O)NCCN2CCOCC2)c2nc3ccccc3nc21,n,n,n,n,n,n
O=c1[nH]c(=O)n(Cc2ccccc2)c(O)c1/C=C1\C=Nc2ccccc21,83,n,n,n,n,n
C[C@]12Cc3cn4c(nc3C=C1CCC1C2CC[C@@]2(C)[C@H]1CC[C@@]2(O)C#N)nc1ccccc14 (some centres undefined),n,x,x,x,x,x
CC(C)Oc1cccc(NC(=O)c2cccn(Cc3ccc4c(c3)OC(F)(F)O4)c2=O)c1,n,n,n,n,n,n
Ic1ccccc1CNC1C2CCN(CC2)C1C(c1ccccc1)c1ccccc1 (centres undefined),n,x,x,x,x,x
O=C1NC(=S)N(c2ccccc2F)C(=O)/C1=C\c1cccs1,83,n,n,n,n,n
O=C1NC(=S)NC(=O)C1=Cc1cccc2cc3ccccc3cc12,108,n,n,x,x,x
CC(C)CCNC(=O)c1c(N)n(CC2CCCO2)c2nc3ccccc3nc12 (centres undefined),76,n,n,n,n,n
COC[C@H]1OC(=O)c2coc3c2[C@@]1(C)C1=C(C3=O)C2CCC(=O)[C@@]2(C)C[C@H]1OC(C)=O (some centres undefined),n,x,x,x,x,x
O=C(O)c1ccc2c(c1)C1C(Cl)C(Sc3ccccc3[N+](=O)[O-])CC1C(c1cccc([N+](=O)[O-])c1)N2 (centres undefined),81,n,n,n,x,x
O=C(O)c1cccc2c1NC(c1cccc([N+](=O)[O-])c1)C1CC(Sc3ccccc3[N+](=O)[O-])C(Cl)C21 (centres undefined),n,n,n,n,n,n
Cc1cccc(C)c1NC(=O)c1cccn(Cc2ccc3c(c2)OC(F)(F)O3)c1=O,86,n,n,n,n,n
COc1cccc(/C=C2\N=C(c3cncc(Br)c3)OC2=O)c1,85,n,n,n,n,n
O=C1NC(=O)N(Cc2ccc(F)cc2)C(=O)/C1=C\C=C\c1ccco1,n,n,n,x,n,n
Clc1ccc2c(c1)C(c1ccccc1Cl)=NCc1nnc(N3CCN(CCSc4ccccc4)CC3)n1-2,n,n,n,n,n,n
CC(C)(O)[C@H]1O[C@H]2CC[C@@]3(C)[C@@](O)(CC[C@H]4Cc5c([nH]c6ccccc56)[C@@]43C)C2=CC1=O,82,x,x,n,n,n
COc1ccc(CCNC(=O)c2c(N)n(CCN3CCOCC3)c3nc4ccccc4nc23)cc1,76,n,n,n,n,n
Nc1c(C(=O)NCCN2CCOCC2)c2nc3ccccc3nc2n1Cc1ccccc1,n,n,n,x,n,n
Nc1c(C(=O)NCCc2ccccc2)c2nc3ccccc3nc2n1CCN1CCOCC1,88,n,n,n,n,n
Clc1ccc2c(c1)C(c1ccccc1Cl)=NCc1nnc(N3CCN(CCOc4ccccc4)CC3)n1-2,88,n,n,n,n,n
CC(C)c1ccc(N2C(=O)NC(=O)/C(=C/C=C/c3ccco3)C2=O)cc1,103,n,n,n,x,x
CCOc1cccc(=NC2CCCCC2)c2c(C)n(C)c(C)c12,79,n,x,x,n,n
CCOc1ccccc1N=C1SCCCN1C,n,n,n,n,n,n
CCCCCCCCCCCCCC(=O)O[C@@H]1[C@@H](C)[C@@]2(O)[C@@H](C=C(CO)C[C@@]3(O)C(=O)C(C)=C[C@@H]23)C2C(C)(C)[C@@]21OC(C)=O (some centres undefined),n,x,x,x,x,x
Oc1ccc2c3c1O[C@H]1c4oc5ccccc5c4C[C@@]4(O)C(C2)N(CC2CC2)CCC314 (some centres undefined),n,x,x,x,x,x

# Compound activity (PubChem)
